Experimental data collected from several papers.
Each line is one published result; the experiments were not run side by side.
Cell line: K562
Read-out: cell growth or viability

Structure (SMILES) | method | time | IC50
C[C@@H](O)C(=O)CCCCCCC(=O)Nc1ccccc1 | thymidine uptake | – | 62.5 µM
COC(=O)Nc1nc2ccc(Oc3ccc(NC(=O)Nc4cc(C(F)(F)F)ccc4F)cc3)cc2s1 | XTT | 72 h | 0.081 µM
Cc1cc(NCCCCCCCNc2cc(C)nc3cc(N)ccc23)c2ccc(N)cc2n1 | XTT | 96 h | 13 µM
CCCCN(Cc1ccc(C(=O)NO)cc1)C(=O)Nc1ccccc1 | ATP luminescence | 72 h | 2.25 µM
O=C1NC(=NCc2cccs2)S/C1=C\c1ccc2ncccc2c1 | – | – | > 10 µM
O=C1CCCCC1C1C2C=CC=CC1/C(=C/Cc1ccccc1)C2 (centres unmarked) | flow cytometry | – | 0.038 µM
COc1cc(Nc2nccc(-c3cnn4nc(OC)ccc34)n2)cc(C(F)(F)F)c1 | ATP luminescence | – | 0.26 µM
Cc1c(O)c(=O)ccn1CCO | MTT | 72 h | ≥ 100 µM
CC(=O)OCCC1=CC2C=CC=CC1C2C1CCCCC1=O (centres unmarked) | flow cytometry | – | 0.039 µM
CCCON(Cc1ccc(C(=O)NO)cc1)C(=O)Nc1ccc(N(C)C)cc1 | ATP luminescence | 72 h | 7.68 µM
N#CCCCC1=CC2C=CC=CC1C2C1CCCCC1=O (centres unmarked) | flow cytometry | – | 0.031 µM
C[C@H](O)C(=O)CCCCCCC(=O)Nc1cccc(-c2cn(-c3ccccc3)nn2)c1 | thymidine uptake | – | 7.12 µM
CN1c2ccccc2C(=O)N2[C@H](C(=O)Nc3ccc(C(=O)Nc4ccccc4N)cc3)Cc3c([nH]c4ccccc34)[C@@H]12 | – | – | 1.9 µM
N[C@@H](CC(=O)N1CCN(C(c2ccc(F)cc2)c2ccc(F)cc2)CC1)C(=O)N1Cc2ccccc2C1 | ATP luminescence | 48 h | 40.8 µM
O=C1CCCCC1C1C2C=CC=CC1C(CCN1C(=O)c3ccccc3C1=O)=C2 (centres unmarked) | flow cytometry | – | 0.011 µM
CC[C@@H](C)[C@H](N)C(=O)N1Cc2ccccc2C1 | ATP luminescence | – | > 60 µM
CCCCC1=CC2C=CC=CC1C2C1CCCCC1=O (centres unmarked) | flow cytometry | – | 0.029 µM
